Experimental data as given in ChEMBL document CHEMBL3611983, “Highly Potent and Selective MT2 Melatonin Receptor Full Agonists from Conformational Analysis of 1-Benzyl-2-acylaminomethyl-tetrahydroquinolines” (J Med Chem, 2015).

Assays:
[1] = biological target: T1, Melatonin receptor type 1A (Homo sapiens, UniProt P48039); assay: Displacement of 2-[125I]-Iodomelatonin from human MT1 receptor transfected in CHO cell membranes after 120 mins
Outline: (§1)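 Membranes from CHO cells stably expressing the receptor were pelleted and homogenized in Tris 5 mM/EDTA 2 mM, then held at -80 °C. Assay buffer was 50 mM Tris-HCl pH 7.4 with 5 mM MgCl2. Radioligand was 20 pM, with nonspecific binding defined by 1 μM melatonin.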

[2] = biological target: T1, Melatonin receptor type 1A; assay: Intrinsic activity at human MT1 receptor transfected in CHO cell membranes after 1 hr by [35S]GTPgammaS binding assay; assay type: functional
Outline: (§2)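 Transfected CHO membranes at 20 μg/mL were incubated in 20 mM HEPES pH 7.4 with 100 mM NaCl, 3 μM GDP, 3 mM MgCl2 and 20 μg/mL saponin. 0.2 nM [35S]GTPγS was added and incubation ran 1 h at room temperature. Nonspecific binding was defined by 10 μM GTPγS, with 1 μM melatonin as reference. Filtration was on GF/B. Curves used 7 concentrations in duplicate, giving EC50 and Emax.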

[3] = Displacement of 2-[125I]-Iodomelatonin from human MT2 receptor transfected in CHO cell membranes after 120 mins; outline: as §1
[4] = (§3) Intrinsic activity at human MT2 receptor transfected in CHO cell membranes after 1 hr by [35S]GTPgammaS binding assay; outline: as §2
[5] = test system: CHO; assay: as §3; outline: as §2
[6] = species: Homo sapiens; assay: Selectivity ratio of Ki for human MT1 receptor to Ki for human MT2 receptor

T1 sequence (P48039 whole entry): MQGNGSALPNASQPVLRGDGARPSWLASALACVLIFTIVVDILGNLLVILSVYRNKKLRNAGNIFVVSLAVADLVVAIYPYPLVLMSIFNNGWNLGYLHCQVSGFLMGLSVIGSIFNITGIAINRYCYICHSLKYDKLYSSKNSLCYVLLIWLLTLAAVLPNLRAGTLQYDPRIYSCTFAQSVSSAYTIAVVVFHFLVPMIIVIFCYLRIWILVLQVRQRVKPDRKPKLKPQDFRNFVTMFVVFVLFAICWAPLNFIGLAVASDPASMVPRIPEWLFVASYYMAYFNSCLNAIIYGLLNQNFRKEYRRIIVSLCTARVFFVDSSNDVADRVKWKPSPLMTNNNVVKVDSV

SMILES	Ki [1] [nM]	EC50 [2] [nM]	Emax [2] [%]	EC50 [4] [nM]	Ratio Ki [6]	Ki [3] [nM]	Emax [5] [%]
CC(=O)NC[C@@H]1CCc2ccccc2N1Cc1ccccc1	122			19		6.2	60
CCC(=O)NCc1ccc2c(OC)cccc2n1	> 10000					4450	
CCC(=O)NCC1CCc2c(cccc2OC)N1 (racemic)	57	906	70	165		21	98
CCNC(=O)NCC1CCc2c(cccc2OC)N1 (racemic)	480					114	
CCNC(=O)NCC1CCc2ccccc2N1 (racemic)	115	2420	30	356		17	80
CCNC(=S)NCC1CCc2c(cccc2OC)N1 (racemic)	> 1000					> 1000	
CCNC(=S)NCC1CCc2ccccc2N1 (racemic)	305	2660	35	1430		90	72
CCNC(=O)NCC1CCc2c(OC)cccc2N1Cc1ccccc1 (racemic)	132	393	44	13		2.9	107
CCC(=O)NCC1CCc2cc(OC)ccc2N1Cc1ccccc1 (racemic)	186			4.6		1.5	75
CCC(=O)NCC1CCc2ccc(OC)cc2N1Cc1ccccc1 (racemic)	214			25		26	42
CC(=O)NCC1CCc2ccccc2N1Cc1ccccc1 (racemic)	45	31	35	0.4		0.04	60
O=C(NCC1CCc2ccccc2N1Cc1ccccc1)C1CC1 (racemic)	291			0.3		0.2	38
O=C(NCC1CCc2ccccc2N1Cc1ccccc1)C1CCC1 (racemic)	633					6.2	< 15
CC(=O)NCC1CCc2ccccc2N1CCc1ccccc1 (racemic)	171					3	< 15
CCC(=O)NCC1CCc2ccccc2N1CC(=O)NC (racemic)	> 10000					385	
CCC(=O)NCCC1CCc2ccccc2N1Cc1ccccc1 (racemic)	326			4.7		1.6	59

Further molecules by falling Ki [1], results first:

Ki [1] [nM]	EC50 [2] [nM]	Emax [2] [%]	EC50 [4] [nM]	Ratio Ki [6]	SMILES	Ki [3] [nM]	Emax [5] [%]
45	192	52	1.9		CC(=O)NC[C@H]1CCc2ccccc2N1Cc1ccccc1	0.1	80
37	36	42	0.4	> 400	CCC(=O)NCC1CCc2ccccc2N1Cc1ccccc1 (racemic)	0.09	73
22	809	76	66		CCNC(=S)NCC1CCc2ccccc2N1C (racemic)	15	73
17	177	79	0.9	> 10000	CCC(=O)NCC1CCc2c(OC)cccc2N1Cc1ccccc1 (racemic)	0.001	111
13	242	37	27		CCC(=O)NCC1CCc2ccccc2N1 (racemic)	2.2	
5.8	2	39	0.2		CCCN1c2ccccc2CCC1CNC(C)=O (racemic)	0.1	58
5.3	110	69	6.2		CCNC(=O)NCC1CCc2ccccc2N1C (racemic)	3.4	97
5	160	92	10		CCNC(=O)NCC1CCc2c(OC)cccc2N1C (racemic)	1.4	105
1.6	6.2	69	0.5		CCC(=O)NCC1CCc2ccccc2N1c1ccccc1 (racemic)	0.06	90
0.7	0.9	69	0.6		CCC(=O)NCC1CCc2ccccc2N1C (racemic)	0.2	122
0.03	1.7	112	0.5		CCC(=O)NCC1CCc2c(OC)cccc2N1C (racemic)	0.5	122
